Test results taken from publication PMC6039304 (International Journal for Parasitology: Drugs and Drug …, 2018).
Read-outs that look alike come from different tables or passages of the source.

Experiments:
[1] = system: L. infantum promastigotes; assay: ROS production in promastigotes; format: cell-based, Leishmania infantum; details: compounds at IC50; 1 h, 3 h, 6 h
intracellular L.infantum = format: cell-based, Leishmania infantum; details: for IC50: read-out: Intracellular amastigotes IC50
Procedure, shortened: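 THP-1 cells were differentiated with 1 μM retinoic acid for 72 h, then infected overnight at 1:4 cell:parasite. Infected cells were purified on Histopaque 1077 (1300g, 20 min) and exposed 24 h (37 °C, 5% CO2) to serial dilutions. Infection was scored by counting % infected cells in Giemsa-stained cytospins. For combinations, peptaibol was held at 5 or 2 μM while alkylphosphocholine was varied (15–0.2 or 25–0.2 μM). CI came from linear isoboles; SI = CC50/intracellular IC50.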

[2] = in humans; cited from earlier work
[3] = system: L. infantum promastigotes; assay: viability of promastigotes at early stages of treatment; format: cell-based, Leishmania infantum; details: 6 h, compound at IC50
Procedure, shortened: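 Promastigotes (5 × 10^5/ml) were incubated 6 h with test compounds or combinations at their IC50 values. Propidium iodide was added at 12 μM and samples were run immediately by flow cytometry (≥10^4 cells). The value is % PI-stained promastigotes relative to control, mean ± SEM of at least 3 experiments.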

[4] = system: L. infantum promastigotes; assay: mitochondrial membrane polarization in promastigotes; format: cell-based, Leishmania infantum; details: for ΔΨm dissipation: at 6 h, relative to control, compound alone
Procedure, shortened: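 Promastigotes (5 × 10^5/ml) were treated with test compounds or combinations at their IC50 values for 1, 3 or 6 h, then stained with 0.1 μM MitoTracker Red CMXRos for 30 min. Flow cytometry (488 nm laser, ≥10^4 cells, debris and autofluorescence excluded) scored the % of cells fluorescing above 10^2 (log scale) at 630 nm, relative to untreated control. Data came from at least 3 experiments.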

[5] = cytotoxicity in THP-1 monocytes; format: cell-based, human; details: human, THP-1 monocytes
Procedure, shortened: (§1)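 THP-1 monocytes, maintained at 37 °C and 5% CO2 in RPMI with FBS and antibiotics, were seeded at 10^6/ml. They were incubated 24 h with serial dilutions of test compounds or combinations, resuspended in PBS, stained with 12 μM propidium iodide and counted by flow cytometry. CC50 is the concentration giving 50% of maximum cytotoxicity. Single-point combination tests used the alkylphosphocholine at 15 or 25 μM with peptaibol at 5 or 2 μM.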

THP-1 monocytes = assay: cytotoxicity in THP-1 monocytes; format: cell-based, human; details: for CC50: read-out: Cytotoxicity CC50, THP-1 monocytes
Procedure, shortened: as §1

[6] = system: L. infantum promastigotes; assay: antileishmanial activity in promastigote cultures; format: cell-based, Leishmania infantum; details: 24 h, read-out: Promastigotes IC50
Procedure, shortened: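 The L. infantum field strain came from an infected dog spleen and was grown at 26 °C in RPMI with 10% heat-inactivated FBS and 2% penicillin/streptomycin. Promastigotes at 10^6/ml were incubated with serial dilutions of test compound for 24 h at 26 °C. Cells were then resuspended in PBS, stained with 12 μM propidium iodide and analysed by flow cytometry. IC50 is the concentration killing 50% of parasites.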

human RBCs = assay: hemolytic potential on red blood cells; format: cell-based; details: for Hemolysis HC50 / HC50 fold higher than that of HePC: human RBCs; for Hemolysis HC50: 1 h, 37 °C, 50% of maximum hemolysis with water; for % hemolysis: at 100 μM of each compound
Procedure, shortened: (§2)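 EDTA-anticoagulated blood from healthy volunteers was spun at 900 g for 10 min and the red cells washed three times in PBS. Cells were mixed 1:1 (v/v) with serial dilutions of test compound prepared in PBS, incubated 1 h at 37 °C, and centrifuged. Supernatant absorbance was read at 550 nm, with water-lysed cells as 100% hemolysis. HC50 was derived as for IC50. Combinations used the alkylphosphocholine at 15 or 25 μM plus peptaibol at 5 or 2 μM.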

[7] = hemolytic potential on red blood cells; format: cell-based, human; details: human, red blood cells from EDTA-preserved peripheral blood
Procedure, shortened: as §2

[8] = system: L. infantum promastigotes; assay: morphological changes in promastigotes; format: cell-based, Leishmania infantum; details: 6 h, 26 °C, at IC50; scanning electron microscopy
trypanosomiasis = details: mouse model; ref Kumar et al., 1991; cited from earlier work
[9] = single compound, intracellular amastigote in THP-1 monocytes, 24 h

Row | Compound | ROS production in promastigotes [1] | Hemolysis HC50 (human RBCs) [µM] | morphological alterations of promastigotes [8] | IC50 (intracellular L.infantum; [9]) [µM] | ΔΨm dissipation [4] [%] | CC50 (THP-1 monocytes; 24 h) [µM] | IC50 ([6]; 26 °C) [µM] | % hemolysis (human RBCs) [%] | HC50 fold higher than that of HePC (human RBCs) [fold] | further results
1 | CCCCCCCCCCCCCCCCOP(=O)([O-])OCC[N+](C)(C)C [HePC, hexadecylphosphocholine, reference compound] | low levels of ROS | 38.3 ± 2.8 | did not seem to affect noticeably the morphology |  |  |  |  |  |  | IC50 (intracellular L.infantum; Leishmania infantum, THP-1, 24 h): 1.8 ± 0.5 µM; Selectivity Index (SI), CC50/IC50 against the intracellular form (intracellular L.infantum; THP-1 CC50 / intracellular amastigote IC50): 15.8; half-life [2]: 100 to 200 h; PI-stained promastigotes [3]: 5.5%; mitochondrial transmembrane potential (MitoTracker retention) ([4]; compounds at IC50, 1 h, 3 h, 6 h): significantly induce accumulation of MitoTracker above the control levels; CC50 at 24 h [5]: 28.6 ± 2.5 µM; % PI-stained THP-1 cells (THP-1 monocytes; 15 μM HePC or 25 μM TC52, alone or combined with 5 μM AAM or 2 μM SZ, 24 h): 27.6%; IC50 ([6]; Leishmania infantum): 8.2 ± 0.7 µM; hemolysis at 1 h, 100 µM [7]: 96.1%
2 | antiamoebin [AAM] | moderate levels of ROS | 94.6 ± 2.6 | caused damage to the plasma membrane and altered flagellar morphology | 7.5 ± 0.2 | 75 | 40.3 ± 3.2 | 8.7 ± 0.1 | 52.9 | 2.5 | trypanocidal activity (trypanosomiasis): exhibits trypanocidal activity; fold less cytotoxic than HePC (THP-1 monocytes; THP-1 CC50 ratio): 1.4 fold; fold less cytotoxic than SZ (THP-1 monocytes; THP-1 CC50 ratio): about 1.8 fold
3 | suzukacillin A [SZ] | moderate levels of ROS | 66.9 ± 2.2 |  | 7.6 ± 1.2 | 30 | 22.5 ± 3.2 | 8.2 ± 0.1 | 96.6 | 1.7 | 
